Reference: ChEMBL document CHEMBL1131226, “Structure-activity relationship of 2-[[(2-pyridyl)methyl]thio]-1H- benzimidazoles as anti Helicobacter pylori agents in vitro and evaluation of their in vivo efficacy” (J Med Chem, 1998)
Converted amounts (≈) assume the structure as drawn.

What was measured:
[1] = chromatographic retention
Helicobacter pylori = experiment: Antibacterial activity against Helicobacter pylori strain.; type: functional
Procedure, shortened: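 H. pylori ATCC 43504 in Brucella broth (pH 7.0) with 10% FCS, starting at ~10⁶ CFU/mL. Compounds were tested as twofold serial dilutions, 0.5–256 μg/mL, made in DMSO. Cultures were incubated 72 h at 37 °C under 85% N₂/10% CO₂/5% O₂ and read by OD at 560 nm. MIC is the lowest concentration completely inhibiting growth.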

Helicobacter felis = experiment: Antibacterial activity against Helicobacter felis strain in vitro.

For COCCCOc1ccnc(CSc2nc3ccccc3[nH]2)c1C, the “Log Ko” value [1] was 0.07 and the MBC (Helicobacter pylori) was 2 µg/mL (≈ 5.82 µM).
Compound COc1ccc2[nH]c(SCc3cc(SC)ccn3)nc2c1 has a Log Ko [1] of -0.16 and an MBC (Helicobacter pylori) of 256 µg/mL (≈ 806 µM).
In the case of COc1ccc2[nH]c(SCc3ncc(C)c(OC)c3C)nc2c1 [UFIPRAZOLE], the “Log Ko” value [1] is reported as 0 and the MBC (Helicobacter pylori) is reported as 32 µg/mL (≈ 97.1 µM).
With COc1c(C)cnc(CSc2nc3cc(C(C)(C)C)ccc3[nH]2)c1C the “Log Ko” value [1] was 0.86 and the MBC (Helicobacter pylori) was 8 µg/mL (≈ 22.5 µM).
c1ccc(CSc2nc3ccccc3[nH]2)nc1 showed an MBC (Helicobacter pylori) of 128 µg/mL (≈ 530 µM).
Work on Cc1ccnc(CSc2nc3ccccc3[nH]2)c1 yielded a Log Ko [1] of -0.21 and an MBC (Helicobacter pylori) of 128 µg/mL (≈ 501 µM).
For CC(=O)c1ccc2[nH]c(SCc3ncc(C)cc3C)nc2c1, the Log Ko [1] was -0.11 and the MBC (Helicobacter pylori) was 128 µg/mL (≈ 411 µM).
In the case of COc1ccnc(CSc2nc3cc(F)ccc3[nH]2)c1OC, the “Log Ko” value [1] is reported as 0.44 and the MBC (Helicobacter pylori) is reported as 4 µg/mL (≈ 12.5 µM).
In the case of Cc1cnc(CSc2nc3cc(C)ccc3[nH]2)c(C)c1, the “Log Ko” value [1] is reported as 0.23 and the MBC (Helicobacter pylori) is reported as 32 µg/mL (≈ 113 µM).
With Cc1c(OCC2CC2)ccnc1CSc1nc2ccccc2[nH]1 the “Log Ko” value [1] was 0.46, the MBC (Helicobacter felis) was 0.5 µg/mL (≈ 1.54 µM) and the MBC (Helicobacter pylori) was 1 µg/mL (≈ 3.07 µM).
For COc1ccnc(CSc2nc3cc(CO)ccc3[nH]2)c1C, the Log Ko [1] was -0.66 and the MBC (Helicobacter pylori) was 128 µg/mL (≈ 406 µM).
For Cc1c(OCc2ccccc2)ccnc1CSc1nc2ccccc2[nH]1, the “Log Ko” value [1] was 0.67 and the MBC (Helicobacter pylori) was 8 µg/mL (≈ 22.1 µM).
With Cc1c(OCC(C)C)ccnc1CSc1nc2ccccc2[nH]1 the “Log Ko” value [1] was 0.75 and the MBC (Helicobacter pylori) was 1 µg/mL (≈ 3.05 µM).
COc1ccnc(CSc2nc3ccccc3[nH]2)c1C showed a Log Ko [1] of -0.08 and an MBC (Helicobacter pylori) of 32 µg/mL (≈ 112 µM).
Work on COCCOc1ccnc(CSc2nc3ccccc3[nH]2)c1C yielded a Log Ko [1] of -0.17 and an MBC (Helicobacter pylori) of 2 µg/mL (≈ 6.07 µM).
For CC(=O)c1ccc2[nH]c(SCc3cc(C(C)(C)C)ccn3)nc2c1, the “Log Ko” value [1] was 0.18 and the MBC (Helicobacter pylori) was 64 µg/mL (≈ 189 µM).
With CCOc1ccnc(CSc2nc3ccccc3[nH]2)c1C the “Log Ko” value [1] was 0.19 and the MBC (Helicobacter pylori) was 2 µg/mL (≈ 6.68 µM).
For C#CCOc1ccnc(CSc2nc3ccccc3[nH]2)c1C, the Log Ko [1] was -0.01 and the MBC (Helicobacter pylori) was 2 µg/mL (≈ 6.46 µM).
In the case of Cc1cnc(CSc2nc3cc(Cl)ccc3[nH]2)c(C)c1, the “Log Ko” value [1] is reported as 0.45 and the MBC (Helicobacter pylori) is reported as 8 µg/mL (≈ 26.3 µM).
With C=CCOc1ccnc(CSc2nc3ccccc3[nH]2)c1C the “Log Ko” value [1] was 0.26 and the MBC (Helicobacter pylori) was 1 µg/mL (≈ 3.21 µM).
In the case of Cc1c(OCC(F)(F)F)ccnc1CSc1nc2ccccc2[nH]1 [LANSOPRAZOLE SULFIDE], the “Log Ko” value [1] is reported as 0.28 and the MBC (Helicobacter pylori) is reported as 4 µg/mL (≈ 11.3 µM).
COc1ccnc(CSc2nc3ccccc3[nH]2)c1 gave a Log Ko [1] of -0.3 and an MBC (Helicobacter pylori) of 64 µg/mL (≈ 236 µM).
For Clc1ccnc(CSc2nc3ccccc3[nH]2)c1, the Log Ko [1] was -0.08 and the MBC (Helicobacter pylori) was 64 µg/mL (≈ 232 µM).
With COc1c(C)cnc(CSc2nc3ccccc3[nH]2)c1C the “Log Ko” value [1] was 0.05 and the MBC (Helicobacter pylori) was 8 µg/mL (≈ 26.7 µM).
Work on CC1(C)S[C@@H]2[C@H](NC(=O)[C@H](N)c3ccc(O)cc3)C(=O)N2[C@H]1C(=O)O [AMOXICILLIN] yielded an MBC (Helicobacter felis) of 0.05 µg/mL (≈ 0.137 µM) and an MBC (Helicobacter pylori) of 0.05 µg/mL (≈ 0.137 µM).
In the case of c1ccc2[nH]c(SCc3cc(OCC4CC4)ccn3)nc2c1, the “Log Ko” value [1] is reported as 0.13 and the MBC (Helicobacter pylori) is reported as 32 µg/mL (≈ 103 µM).
